# Hits are enriched below; roughly 3.4% of the tested compounds scored in any of these assays.
# MC4R barr agon: human MC4R agonism via beta-arrestin. P32245. U2OS MC4R beta-arrestin complementation, luminescence; percent of melanotan II response, DMSO zero. activation, % at 8.9 µM. 360,000 tested, 0.98% active. AID 540308;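 active means activation above a per-plate cutoff, the mean activation of sample wells on that plate plus 3 SD, cut at about 8% in these data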
# HTR2A ag: mouse HTR2A agonism via beta-arrestin recruitment; AID 624169; P35363; 360,000 tested, 0.66% active; activation, % at 7.6 µM; CHO-K1 mHTR2A beta-arrestin complementation, luminescence; percent of 30 µM serotonin response;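 active means activation above a run cutoff, the mean activation of all tested compounds plus 3 SD, cut at about 14% in these data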;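 further: 0% = plate median of compound wells and 100% = 30 µM serotonin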
# Target sequence (P35363 whole entry, looked up): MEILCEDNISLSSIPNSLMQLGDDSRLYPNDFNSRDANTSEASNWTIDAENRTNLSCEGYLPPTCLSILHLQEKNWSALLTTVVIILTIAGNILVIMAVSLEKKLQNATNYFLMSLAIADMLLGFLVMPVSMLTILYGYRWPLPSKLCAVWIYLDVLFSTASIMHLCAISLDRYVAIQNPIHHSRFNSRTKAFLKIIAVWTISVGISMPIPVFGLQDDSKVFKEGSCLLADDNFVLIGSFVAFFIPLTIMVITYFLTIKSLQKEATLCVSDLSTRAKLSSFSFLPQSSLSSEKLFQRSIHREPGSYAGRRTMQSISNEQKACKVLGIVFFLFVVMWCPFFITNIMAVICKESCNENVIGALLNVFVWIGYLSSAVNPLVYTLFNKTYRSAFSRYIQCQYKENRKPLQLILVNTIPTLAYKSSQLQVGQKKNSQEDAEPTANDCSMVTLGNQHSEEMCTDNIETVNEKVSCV
# ANO1 activ: activates or potentiates the mouse TMEM16A chloride channel; 340,000 tested, 0.3% active; Q8BHY3; HEK293 TMEM16A/YFP-H148Q/I152L, iodide quench fluorescence; stronger effect = lower value; AID 623877; B-score at 10 µM;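 active means fluorescence-ratio B-score plate-corrected deviation score at least 3 library SD below zero, with starting fluorescence score within 5 deviations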;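 further: channel opened by trigger with iodide after compound preincubation; score built on the fluorescence ratio of max minus min over baseline; more negative score means more quench and so TMEM16A activation or potentiation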
# MC4R antagonist: human MC4R antagonism in cAMP assay; P32245; MC4R-expressing cells, MTII-stimulated cAMP, LANCE TR-FRET; inhibition, % at 6.5 µM; 360,000 tested, 0.48% active; AID 540295;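 active means inhibition above its plate's cutoff, the mean of tested wells on that plate plus 3 SD, cut at about 29% in these data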;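 further: 0% = Melanotan II alone and 100% = Melanotan II plus saturating MCL0020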
#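 Material: U2OS-MC4R stable cell line | Reagent: Melanotan II challenge after compound preincubation | Doses: One concentration, 6.5 µM nominal | Incubation: 30-min compound preincubation, 1-h Melanotan II challenge, 1-h detection, room temperature | Signal: TR-FRET cAMP assay | Replicates: One well per compound, no replicates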
# ANO1 block: mouse TMEM16A channel inhibition, primary screen; HEK293 TMEM16A/YFP iodide influx fluorescence, ionomycin; normalized B-score (activity score, 25-100; higher = stronger inhibition) at 10 µM; 310,000 tested, 1.2% active; AID 588511;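 active means ratio plate-corrected score three or more library SD toward inhibition, starting fluorescence score within five deviations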;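 further: score derived from kinetic fluorescence span divided by baseline fluorescence per well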
# beta cell repl: MIN6 beta-cell proliferation induction; MIN6 cells proliferation, ATPlite luminescence, 48 h; cells starved in 0.2% serum; 100% = growth in 10% serum; proliferation, % at 10 µM; 330,000 tested, 0.29% active; AID 2380;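 active means compounds whose signal lies at least 3.5 SD above the mean of all wells on their plate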;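 further: 0% = DMSO-treated cells in low-serum medium and 100% = 10% serum control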
# * marks the source's active call; other numbers are inactive results; i = inactive; . = not tested or not shown.
SMILES,MC4R barr agon,HTR2A ag,ANO1 activ,MC4R antagonist,ANO1 block,beta cell repl
COc1cc2c(cc1OC)-c1cc(OCc3ccccc3Cl)nc(=O)n1CC2,2.5,19.5*,i,-8.4,i,2.6
CCCCc1cc(=O)oc2cc(OCc3cc(OC)c(OC)c(OC)c3)c(Cl)cc12,-1.3,3.1,-4.92*,4.4,i,0.0
CCN1C(=O)C(CC(=O)Nc2ccc(OC)cc2)N(Cc2cccnc2)C1=S (stereo unspecified),-1.9,-2.4,i,-2.9,i,-3.7
COC(=O)C1(C(=O)OC)C[C@H](c2ccc(OC)cc2)N(Cc2ccccc2OC)[C@@H]1c1cccs1,.,-7.2,.,.,.,.
CC1N(C(=O)N2CCOCC2)CCN1S(=O)(=O)c1cccc(C(F)(F)F)c1 (stereo unspecified),-0.6,1.4,i,13.4,i,-2.6
COCCCn1c(SCCc2ccccc2)nc2cc(OC)c(OC)cc2c1=N,9.4*,-6.1,i,14.2,i,-6.7
COC(=O)CNC(=O)CN1c2cccc3cccc(c23)S1(=O)=O,-1.0,-3.0,i,1.3,i,0.0
O=C1CCC(=O)N1c1nc2nc(-c3ccccc3)cc(=O)n2[nH]1,0.2,1.4,-23.5*,1.0,i,0.9
CCN1C/C(=N\S(=O)(=O)/N=C2\CN(CC)C(=O)N2CC)N(CC)C1=O,-1.2,1.2,-8.15*,4.9,i,-4.8
COc1ccc(Cl)c(-c2cc(C(=O)NCc3ccc(C(F)(F)F)cc3)[nH]n2)c1,9.5*,-7.0,.,-3.2,.,.
Cn1nnc(NC(=S)NC(=O)c2cccc3ccccc23)n1,-5.4,-7.4,i,-2.9,i,-1.6
Cc1cccc(C(=O)NC(=S)NNC(=O)c2ccc(Cl)cc2)c1,-6.4,-9.2,i,14.9,25*,.
Cc1nnc(SCC(=O)Nc2c(Cl)cccc2Cl)n(N)c1=O,-3.6,1.9,i,-2.3,i,3.3
COc1ccc(Cn2c(=O)sc3ccccc32)cc1,2.1,-4.1,i,-3.0,i,-3.4
O=C(c1[nH]nc2c1CCc1ccccc1-2)N1CCN(Cc2ccc3c(c2)OCO3)CC1,-0.9,-4.9,i,9.5,25*,-1.3
Cc1ccccc1OCC(=O)Nc1ccc2c(c1)Cc1ccccc1-2,28.3*,0.3,i,6.9,i,-2.6
O=C(N/N=C/c1coc2ccccc2c1=O)c1ccc(Cl)cc1,-2.3,-12.4,i,-4.0,i,-3.4
COc1ccc(C(=O)C[C@@H]2OC3CCCCC3N2S(=O)(=O)c2ccc(C)cc2)cc1OC (stereo partly specified),.,-4.0,.,.,.,.
O=[N+]([O-])c1ccc(S(=O)(=O)Nc2nc(-c3ccccc3)cs2)cc1,0.3,6.5,i,-0.5,100*,-1.2
CCN(C(=O)c1ccc(C(C)(C)C)cc1)c1nnc(Cn2nnc3ccccc32)s1,-0.3,1.4,i,1.3,100*,-4.5
CCCCNC(=O)C1(C)CCN1Cc1cccc2c(OC)cc(C(=O)OCC)cc12 (stereo unspecified),0.7,5.8,.,10.8,.,.
C=CCn1c(N)c(C(=O)Nc2ccc(C)c(C)c2)c2nc3ccccc3nc21,1.1,-1.3,i,8.7,i,-2.9
O=C(O)c1cc(O)c2c(c1)C(=O)c1cc(O)cc(O)c1C2=O,-1.9,-4.5,-16.4*,-5.1,i,-3.3
CCCCn1cc([N+](=O)[O-])nc1C,1.0,3.0,i,0.5,i,2.5
N#CC1=C(N)Oc2cc(O)c(Cl)cc2C1c1cccnc1 (stereo unspecified),-0.6,-1.2,-5.22*,-3.0,i,-2.5
SMILES,MC4R barr agon,HTR2A ag,ANO1 activ,MC4R antagonist,ANO1 block,beta cell repl
O=C(c1ccc2c(c1)[nH]c(=S)n1c3ccccc3nc21)N1CCN(c2ncccn2)CC1,2.3,3.1,i,-4.7,i,0.2
Cc1c2cnn(CC(=O)Nc3c(F)c(F)cc(F)c3F)c(=O)c2c(C)n1Cc1ccccc1F,25.1*,-2.5,i,22.0,i,1.3
COc1cccc(NC(=O)c2ccc(CN3CCc4ccccc4C3)cc2)c1,-0.9,-8.5,i,2.3,i,-4.1
Cc1cc2oc(C(=O)Nc3ccc(S(N)(=O)=O)cc3)c(C)c2cc1Cl,8.4*,-5.9,i,-2.2,i,-4.4
COc1ccc(C2Nc3ccccc3C(=O)N2c2ccc(F)cc2)cc1CSc1ccccn1 (stereo unspecified),33.0*,3.8,i,-2.6,i,-0.7
Cc1ccc(S(=O)(=O)NCCNS(=O)(=O)c2ccccc2Br)cc1,-3.1,0.7,i,-0.9,.,.
Cc1ccc(SCCNC(=O)/C=C/c2ccccc2Cl)cc1,-1.4,-9.3,i,1.4,25*,-2.7
O=C(CN1C(=O)COc2ccccc21)NCCCN1CCN(c2ccccc2F)CC1,3.1,-1.8,i,-3.7,i,-0.2
COC(=O)c1ccccc1S(=O)(=O)N1CCC(C(=O)NCc2ccco2)CC1,-0.6,2.7,i,2.4,.,2.8
CSc1nsc(SCC(=O)N2CCCCC2)n1,-1.4,0.1,i,-0.1,i,-3.4
CC(=O)c1cccc(NC(=S)NC(=O)c2ccc(Br)cc2)c1,8.5*,-2.3,i,8.5,i,0.0
C=CCNCC(=O)N1N=C(c2ccc3ccccc3c2)CC1c1ccc(OC)cc1 (stereo unspecified),8.9*,-3.2,i,-4.1,i,-5.8
COc1ccc(CCNC(=O)c2cc3cc(Cl)ccc3nc2N)cc1OC,.,13.5,.,.,.,.
CCOc1cc(Br)cc(/C=C2\SC(=Nc3ccccc3)NC2=O)c1O,10.2*,-0.4,i,9.6,i,-4.9
O=C(NCCCN1CCOCC1)c1ccc2c(c1)N(Cc1cccc(Cl)c1)C(=O)CS2,-2.1,-6.2,i,10.3,i,0.0
COc1cc(OC)cc(C(=O)NC2CC3CCC(C2)N3C)c1 (stereo unspecified),-2.0,2.3,i,-3.0,.,-3.1
Cc1ccc(NC(=O)NCCSc2ccc(C)cc2)cc1,8.5*,-4.4,i,11.9,i,-5.3
O=C(Oc1ccc(-c2cnc3ccccc3n2)cc1)c1cc([N+](=O)[O-])ccc1Cl,-0.1,0.3,i,29.3*,i,-2.1
CSc1cccc(NC(=O)C(=O)NCc2ccccc2)c1,8.7*,2.4,i,-3.9,i,-4.7
